# From ChEMBL document CHEMBL4371014, “Novel Allosteric Ligands of γ-Aminobutyric Acid Transporter 1 (GAT1) by MS Based Screening of Pseudostatic Hydrazone Libraries” (J Med Chem, 2018)
# Calls of active or inactive are those of the source. No cut-off for these calls is given here.
# Legend:
# [1] = molecular target: Sodium- and chloride-dependent GABA transporter 1 (Homo sapiens) (UniProt P30531); experiment: Inhibition of human GAT1 expressed in HEK293 cells assessed as reduction in [3H]GABA uptake preincubated for 25 mins followed by [3H]GABA addition and measured after 4 mins by liquid scintillation counting method; type: cell-based
# Sodium- and chloride-dependent GABA transporter 1 (Homo sapiens), sequence (P30531 whole entry, looked up): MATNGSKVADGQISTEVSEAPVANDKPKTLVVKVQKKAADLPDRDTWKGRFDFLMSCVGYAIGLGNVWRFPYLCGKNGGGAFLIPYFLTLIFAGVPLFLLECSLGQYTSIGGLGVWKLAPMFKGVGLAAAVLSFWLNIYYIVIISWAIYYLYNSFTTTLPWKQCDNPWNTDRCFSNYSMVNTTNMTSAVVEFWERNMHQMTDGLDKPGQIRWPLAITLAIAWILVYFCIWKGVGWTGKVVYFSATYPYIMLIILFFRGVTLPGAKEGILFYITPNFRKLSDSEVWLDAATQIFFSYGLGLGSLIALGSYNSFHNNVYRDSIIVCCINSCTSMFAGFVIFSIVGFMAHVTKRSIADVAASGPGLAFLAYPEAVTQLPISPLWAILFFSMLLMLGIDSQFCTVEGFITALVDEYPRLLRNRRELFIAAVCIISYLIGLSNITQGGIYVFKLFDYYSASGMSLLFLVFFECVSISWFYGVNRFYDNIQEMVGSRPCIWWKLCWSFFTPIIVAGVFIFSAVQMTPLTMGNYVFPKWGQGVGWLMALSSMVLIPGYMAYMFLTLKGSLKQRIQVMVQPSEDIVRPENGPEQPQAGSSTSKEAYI
# [2] = molecular target: Sodium- and chloride-dependent GABA transporter 1 (Mus musculus) (UniProt P31648); experiment: Inhibition of NO711 binding to mouse GAT1 expressed in HEK293 cell membranes assessed as residual binding at 1 uM preincubated for 4 hrs followed by NO711 addition and measured after 40 mins by LC-ESI-MS/MS analysis relative to control
# Method in brief: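 Single hydrazones formed in situ in the presence of mouse GAT1 from one aldehyde (1.0 µM) and hydrazine (200 µM). Formation ran 4 h, then NO711 MS marker was added for 40 min. Specifically bound NO711 was freed from the target and quantified by LC-ESI-MS/MS. Results are % remaining specific binding, means±SD of four replicates.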
Compound,inhibition [1],Activity [2]
O=C(O)C1=CCCN(CCON=C(c2ccccc2)c2ccccc2)C1,Active,
COc1cc(/C=N/NCC[C@@H]2CNC[C@H](C(=O)O)C2)cc(OC)c1O (racemic),,62%
Cc1ccc(-c2cccc(/C=N/NC[C@@H]3CNC[C@H](C(=O)O)C3)c2)cc1 (racemic),,61%
Cc1ccc(-c2ccsc2/C=N/NCC[C@@H]2CNC[C@H](C(=O)O)C2)cc1 (racemic),,83%
Cc1cccc2cc(/C=N/NCC[C@@H]3CNC[C@H](C(=O)O)C3)c(Cl)nc12 (racemic),,62%
Cc1ccccc1-c1ccsc1/C=N/NCC[C@@H]1CNC[C@H](C(=O)O)C1 (racemic),,64%
Cc1ccsc1-c1ccccc1/C=N/NCC[C@@H]1CNC[C@H](C(=O)O)C1 (racemic),,61%
Cc1ccsc1-c1sc(/C=N/NCC[C@@H]2CNC[C@H](C(=O)O)C2)cc1C (racemic),,79%
Cc1ccsc1-c1sc(/C=N/NCC[C@H]2CNC[C@H](C(=O)O)C2)cc1C (racemic),,> 50%
Cc1ccsc1-c1sc(/C=N/NC[C@H]2CNC[C@H](C(=O)O)C2)cc1C (racemic),,> 50%
Cn1c(/C=N/NC[C@@H]2CNC[C@H](C(=O)O)C2)ccc1-c1ccc(Cl)cc1 (racemic),,87%
Cn1cnnc1Sc1ccc(/C=N/NCC[C@@H]2CNC[C@H](C(=O)O)C2)o1 (racemic),,73%
Cn1cnnc1Sc1ccc(/C=N/NC[C@@H]2CNC[C@H](C(=O)O)C2)o1 (racemic),,84%
Nc1ncc(-c2ccccc2/C=N/NC[C@@H]2CNC[C@H](C(=O)O)C2)cn1 (racemic),,93%
O=C(O)[C@H]1CNC[C@@H](CCN/N=C/c2ccc(-c3cc(C(F)(F)F)cc(C(F)(F)F)c3)o2)C1 (racemic),,76%
O=C(O)[C@H]1CNC[C@@H](CCN/N=C/c2ccc(-c3cc(C(F)(F)F)ccc3Cl)o2)C1 (racemic),,54%
O=C(O)[C@H]1CNC[C@@H](CCN/N=C/c2ccc(-c3ccc(Br)cc3)o2)C1 (racemic),,65%
O=C(O)[C@H]1CNC[C@@H](CCN/N=C/c2ccc(-c3ccc(C(F)(F)F)cc3Cl)o2)C1 (racemic),Active,47%
O=C(O)[C@H]1CNC[C@@H](CCN/N=C/c2ccc(-c3ccc(Cl)cc3)o2)C1 (racemic),,62%
O=C(O)[C@H]1CNC[C@@H](CCN/N=C/c2ccc(-c3ccc(Cl)cc3Cl)o2)C1 (racemic),Active,41%
O=C(O)[C@H]1CNC[C@@H](CCN/N=C/c2ccc(-c3ccc(Cl)cc3F)o2)C1 (racemic),,64%
O=C(O)[C@H]1CNC[C@@H](CCN/N=C/c2ccc(-c3ccc(Cl)cc3[N+](=O)[O-])o2)C1 (racemic),,60%
O=C(O)[C@H]1CNC[C@@H](CCN/N=C/c2ccc(-c3ccc(F)c(C(F)(F)F)c3)o2)C1 (racemic),,72%
O=C(O)[C@H]1CNC[C@@H](CCN/N=C/c2ccc(-c3cccc(C(F)(F)F)c3)o2)C1 (racemic),,70%
O=C(O)[C@H]1CNC[C@@H](CCN/N=C/c2ccc(-c3cccc(Cl)c3)o2)C1 (racemic),,69%

Compound,inhibition [1],Activity [2]
O=C(O)[C@H]1CNC[C@@H](CCN/N=C/c2ccc(-c3cccc4ccccc34)o2)C1 (racemic),,58%
O=C(O)[C@H]1CNC[C@@H](CCN/N=C/c2ccc(-c3ccccc3)o2)C1 (racemic),,61%
O=C(O)[C@H]1CNC[C@@H](CCN/N=C/c2ccc(-c3ccccc3C(F)(F)F)o2)C1 (racemic),,60%
O=C(O)[C@H]1CNC[C@@H](CCN/N=C/c2ccc(-c3ccccc3Cl)o2)C1 (racemic),,52%
O=C(O)[C@H]1CNC[C@@H](CCN/N=C/c2ccc(-c3ccccc3OC(F)(F)F)o2)C1 (racemic),,59%
O=C(O)[C@H]1CNC[C@@H](CCN/N=C/c2ccc(-c3ccn[nH]3)o2)C1 (racemic),,72%
O=C(O)[C@H]1CNC[C@@H](CCN/N=C/c2ccc(C#Cc3ccccc3)s2)C1 (racemic),,71%
O=C(O)[C@H]1CNC[C@@H](CCN/N=C/c2ccccc2-c2ccsc2)C1 (racemic),,80%
O=C(O)[C@H]1CNC[C@@H](CCN/N=C/c2ccccc2-n2cccc2)C1 (racemic),,82%
O=C(O)[C@H]1CNC[C@@H](CCN/N=C/c2cccn2-c2ccc(C(F)(F)F)cc2)C1 (racemic),,74%
O=C(O)[C@H]1CNC[C@@H](CCN/N=C/c2ccco2)C1 (racemic),,60%
O=C(O)[C@H]1CNC[C@@H](CCN/N=C/c2cnc(-c3ccccn3)nc2)C1 (racemic),,83%
O=C(O)[C@H]1CNC[C@@H](CCN/N=C/c2csc3ccccc23)C1 (racemic),,75%
O=C(O)[C@H]1CNC[C@@H](CCN/N=C/c2sccc2-n2cccc2)C1 (racemic),,72%
O=C(O)[C@H]1CNC[C@@H](CN/N=C/c2cc(Br)co2)C1 (racemic),,53%
O=C(O)[C@H]1CNC[C@@H](CN/N=C/c2ccc(-c3ccc(Br)cc3)o2)C1 (racemic),,59%
O=C(O)[C@H]1CNC[C@@H](CN/N=C/c2ccc(-c3ccc(Cl)cc3)s2)C1 (racemic),,75%
O=C(O)[C@H]1CNC[C@@H](CN/N=C/c2ccc(-c3ccccc3)[nH]2)C1 (racemic),,85%
O=C(O)[C@H]1CNC[C@@H](CN/N=C/c2ccc(-c3ccccc3)s2)C1 (racemic),,55%
O=C(O)[C@H]1CNC[C@@H](CN/N=C/c2ccc(-c3ccccc3Br)o2)C1 (racemic),,36%
O=C(O)[C@H]1CNC[C@@H](CN/N=C/c2ccc(Br)o2)C1 (racemic),,55%
O=C(O)[C@H]1CNC[C@@H](CN/N=C/c2ccc(I)o2)C1 (racemic),,69%
O=C(O)[C@H]1CNC[C@@H](CN/N=C/c2ccc[nH]2)C1 (racemic),,89%
O=C(O)[C@H]1CNC[C@@H](CN/N=C/c2cccc(-c3ccc(Cl)cc3)c2)C1 (racemic),,52%
O=C(O)[C@H]1CNC[C@@H](CN/N=C/c2cccc(-c3ccc(F)cc3)c2)C1 (racemic),,50%

Compound,inhibition [1],Activity [2]
O=C(O)[C@H]1CNC[C@@H](CN/N=C/c2cccs2)C1 (racemic),,67%
O=C(O)[C@H]1CNC[C@@H](CN/N=C/c2cnc(-c3ccc4ccccc4c3)nc2)C1 (racemic),,27%
O=C(O)[C@H]1CNC[C@@H](CN/N=C/c2cnc(-c3cccc4ccccc34)nc2)C1 (racemic),,61%
O=C(O)[C@H]1CNC[C@@H](CN/N=C/c2cnc(-c3ccccc3)nc2)C1 (racemic),,55%
O=C(O)[C@H]1CNC[C@@H](CN/N=C/c2cnc(-c3ccccc3F)nc2)C1 (racemic),,68%
O=C(O)[C@H]1CNC[C@@H](CN/N=C/c2cnc(-c3ccco3)nc2)C1 (racemic),,73%
O=C(O)[C@H]1CNC[C@@H](CN/N=C/c2cnc(-c3cccs3)nc2)C1 (racemic),,60%
O=C(O)[C@H]1CNC[C@@H](CN/N=C/c2cnc(N3CCCCC3)nc2)C1 (racemic),,69%
O=C(O)[C@H]1CNC[C@@H](CN/N=C/c2cnc(NCc3ccccc3)nc2)C1 (racemic),,60%
O=C(O)[C@H]1CNC[C@@H](CN/N=C/c2cnc(SCc3ccccc3)nc2)C1 (racemic),,53%
O=C(O)[C@H]1CNC[C@@H](CN/N=C/c2cncnc2)C1 (racemic),,64%
O=C(O)[C@H]1CNC[C@H](CCN/N=C/c2ccc(-c3ccc(C(F)(F)F)cc3Cl)o2)C1 (racemic),,> 50%
O=C(O)[C@H]1CNC[C@H](CCN/N=C/c2ccc(-c3ccccc3OC(F)(F)F)o2)C1 (racemic),,> 50%
O=C(O)[C@H]1CNC[C@H](CCN/N=C/c2ccc(C#Cc3ccccc3)s2)C1 (racemic),,> 50%
O=C(O)[C@H]1CNC[C@H](CCN/N=C/c2ccccc2-n2cccc2)C1 (racemic),,> 50%
O=C(O)[C@H]1CNC[C@H](CCN/N=C/c2cccn2-c2ccc(C(F)(F)F)cc2)C1 (racemic),,> 50%
O=C(O)[C@H]1CNC[C@H](CCN/N=C/c2csc3ccccc23)C1 (racemic),,> 50%
O=C(O)[C@H]1CNC[C@H](CCN/N=C/c2sccc2-n2cccc2)C1 (racemic),,> 50%
O=C(O)[C@H]1CNC[C@H](CN/N=C/c2ccc(-c3ccc(C(F)(F)F)cc3Cl)o2)C1 (racemic),,> 50%
O=C(O)[C@H]1CNC[C@H](CN/N=C/c2ccc(-c3ccccc3OC(F)(F)F)o2)C1 (racemic),,> 50%
O=C(O)[C@H]1CNC[C@H](CN/N=C/c2ccc(C#Cc3ccccc3)s2)C1 (racemic),,> 50%
O=C(O)[C@H]1CNC[C@H](CN/N=C/c2ccccc2-n2cccc2)C1 (racemic),,> 50%
O=C(O)[C@H]1CNC[C@H](CN/N=C/c2cccn2-c2ccc(C(F)(F)F)cc2)C1 (racemic),,> 50%
O=C(O)[C@H]1CNC[C@H](CN/N=C/c2csc3ccccc23)C1 (racemic),,> 50%
O=C(O)[C@H]1CNC[C@H](CN/N=C/c2sccc2-n2cccc2)C1 (racemic),,> 50%
